Data taken from ChEMBL document CHEMBL1145636, “Discovery of a novel and potent series of thieno[3,2-b]pyridine-based inhibitors of c-Met and VEGFR2 tyrosine kinases” (Bioorg Med Chem Lett, 2008).
Converted amounts (≈) assume the structure as drawn.

Experiments:
[1] = target: T1, Vascular endothelial growth factor receptor 2 (Homo sapiens, UniProt P35968); assay: Inhibition of GST tagged VEGFR2 expressed in Sf9 cells
How it was run: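 GST-fused VEGFR2 catalytic domain, baculovirus-expressed in Sf9 cells (MOI 0.1), glutathione-agarose purified; 5 nM enzyme preincubated with inhibitor and Mg-ATP on ice 4 min, then reacted on immobilized poly(Glu4,Tyr) at 30 °C for 10 min in 60 mM Hepes pH 7.5, MgCl2/MnCl2; ATP 0.6 (2× Km); Eu anti-phosphotyrosine TR-fluorescence; seven concentrations in triplicate, four-parameter IC50 fit.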

[2] = target: T2, Hepatocyte growth factor receptor (Homo sapiens, UniProt P08581); assay: Inhibition of GST tagged c-Met expressed in High Five cells
Target sequence in this assay (P08581 whole entry, the tested form may be a part): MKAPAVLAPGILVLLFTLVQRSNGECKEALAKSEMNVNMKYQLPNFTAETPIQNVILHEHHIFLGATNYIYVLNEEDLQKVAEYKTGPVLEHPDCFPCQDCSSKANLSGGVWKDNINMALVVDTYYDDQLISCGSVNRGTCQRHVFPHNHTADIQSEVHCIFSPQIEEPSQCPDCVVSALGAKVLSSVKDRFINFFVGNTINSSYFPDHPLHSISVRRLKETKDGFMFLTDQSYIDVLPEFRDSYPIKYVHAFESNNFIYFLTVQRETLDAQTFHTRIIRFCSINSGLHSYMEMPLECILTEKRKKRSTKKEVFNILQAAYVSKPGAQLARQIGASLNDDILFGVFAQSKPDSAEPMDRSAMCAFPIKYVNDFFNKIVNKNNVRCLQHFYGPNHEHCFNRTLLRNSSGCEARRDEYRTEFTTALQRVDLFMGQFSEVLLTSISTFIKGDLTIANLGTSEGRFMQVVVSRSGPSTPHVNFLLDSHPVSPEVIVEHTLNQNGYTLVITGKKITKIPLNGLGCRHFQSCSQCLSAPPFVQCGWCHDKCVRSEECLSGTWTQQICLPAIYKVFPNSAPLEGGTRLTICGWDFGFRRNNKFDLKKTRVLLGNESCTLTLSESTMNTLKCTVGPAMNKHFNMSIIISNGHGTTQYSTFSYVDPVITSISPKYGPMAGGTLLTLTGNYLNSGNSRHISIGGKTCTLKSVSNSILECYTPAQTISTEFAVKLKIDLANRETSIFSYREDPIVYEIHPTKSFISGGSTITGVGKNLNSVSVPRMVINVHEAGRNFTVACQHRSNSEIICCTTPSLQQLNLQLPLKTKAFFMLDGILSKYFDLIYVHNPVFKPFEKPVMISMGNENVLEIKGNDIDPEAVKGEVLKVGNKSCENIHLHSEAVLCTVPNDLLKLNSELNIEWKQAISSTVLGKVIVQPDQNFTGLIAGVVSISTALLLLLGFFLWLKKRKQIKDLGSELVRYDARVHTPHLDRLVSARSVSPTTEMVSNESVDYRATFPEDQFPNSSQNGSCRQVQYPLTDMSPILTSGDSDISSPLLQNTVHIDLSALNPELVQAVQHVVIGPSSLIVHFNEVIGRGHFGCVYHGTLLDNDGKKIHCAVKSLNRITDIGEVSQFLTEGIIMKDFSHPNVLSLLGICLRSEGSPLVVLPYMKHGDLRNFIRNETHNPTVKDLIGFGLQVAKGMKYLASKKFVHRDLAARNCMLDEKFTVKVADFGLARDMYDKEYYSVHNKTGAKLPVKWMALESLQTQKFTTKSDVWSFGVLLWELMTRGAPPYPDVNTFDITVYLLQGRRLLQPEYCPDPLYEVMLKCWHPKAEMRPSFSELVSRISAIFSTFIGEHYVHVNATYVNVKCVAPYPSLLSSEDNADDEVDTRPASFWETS

[3] = target: T2, Hepatocyte growth factor receptor; assay: Inhibition of TPR-Met fusion protein assessed as Y1230-34-35 phosphorylation
Target sequence in this assay (P08581 25-1390 limits assumed): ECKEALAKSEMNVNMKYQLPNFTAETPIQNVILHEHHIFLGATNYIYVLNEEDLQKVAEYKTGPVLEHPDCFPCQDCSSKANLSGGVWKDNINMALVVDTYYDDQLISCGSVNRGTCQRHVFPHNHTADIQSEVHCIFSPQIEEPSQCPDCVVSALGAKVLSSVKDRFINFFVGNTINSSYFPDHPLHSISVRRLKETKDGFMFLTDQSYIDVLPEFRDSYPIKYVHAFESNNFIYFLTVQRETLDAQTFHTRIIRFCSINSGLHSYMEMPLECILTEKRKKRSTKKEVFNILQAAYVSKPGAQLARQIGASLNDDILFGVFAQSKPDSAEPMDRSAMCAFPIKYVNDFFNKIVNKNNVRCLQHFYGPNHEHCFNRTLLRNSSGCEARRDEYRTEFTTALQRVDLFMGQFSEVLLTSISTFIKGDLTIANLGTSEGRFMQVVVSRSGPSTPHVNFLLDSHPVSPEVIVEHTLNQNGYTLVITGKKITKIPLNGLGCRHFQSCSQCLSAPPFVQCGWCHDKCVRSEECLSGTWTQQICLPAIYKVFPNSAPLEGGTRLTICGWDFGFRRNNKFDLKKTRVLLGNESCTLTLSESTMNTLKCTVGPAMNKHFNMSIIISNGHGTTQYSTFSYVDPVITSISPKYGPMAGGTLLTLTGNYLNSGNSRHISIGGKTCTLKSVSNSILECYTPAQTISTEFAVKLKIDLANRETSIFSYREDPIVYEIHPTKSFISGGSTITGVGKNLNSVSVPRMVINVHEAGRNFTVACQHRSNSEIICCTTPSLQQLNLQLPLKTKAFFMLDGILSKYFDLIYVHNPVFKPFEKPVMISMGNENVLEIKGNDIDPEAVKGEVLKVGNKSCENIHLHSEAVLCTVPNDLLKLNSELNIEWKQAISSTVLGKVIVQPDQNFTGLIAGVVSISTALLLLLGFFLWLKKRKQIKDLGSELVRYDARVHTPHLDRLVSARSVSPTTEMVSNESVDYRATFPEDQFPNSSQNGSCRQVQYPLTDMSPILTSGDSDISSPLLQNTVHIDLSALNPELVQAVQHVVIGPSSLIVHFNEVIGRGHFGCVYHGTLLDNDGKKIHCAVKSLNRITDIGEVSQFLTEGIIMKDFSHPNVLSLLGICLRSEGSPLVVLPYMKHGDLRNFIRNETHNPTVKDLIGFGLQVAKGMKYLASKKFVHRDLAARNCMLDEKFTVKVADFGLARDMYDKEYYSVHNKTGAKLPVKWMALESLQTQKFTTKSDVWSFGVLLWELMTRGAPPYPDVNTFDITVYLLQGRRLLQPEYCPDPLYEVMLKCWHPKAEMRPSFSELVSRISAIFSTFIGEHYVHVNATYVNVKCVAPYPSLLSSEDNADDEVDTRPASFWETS

[4] = Solubility of compound; assay type: physicochemical
[5] = Half life in Sprague-Dawley rat at 2.5 mg/kg, iv; assay type: ADME, organism-based; design: dose 2.5 mg/kg, route intravenous; conditions: in vivo
How it was run: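 Female Sprague–Dawley rats were given a single iv dose of 2.5 mg/kg (four animals) in DMSO. The test material had >95% chromatographic purity. Plasma was analysed by HPLC with triple-quadrupole MS, and PK parameters were calculated from the concentration–time data.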

[6] = Clearance in Sprague-Dawley rat; assay type: ADME, organism-based; conditions: in vivo
[7] = Volume of distribution at steady state in Sprague-Dawley rat; assay type: ADME, organism-based; conditions: in vivo, read-out: Vdss
[8] = Tmax in Sprague-Dawley rat at 5 mg/kg, po; assay type: ADME, organism-based; design: dose 5 mg/kg, route oral; conditions: in vivo
[9] = Cmax in Sprague-Dawley rat at 5 mg/kg, po; assay type: ADME, organism-based; design: dose 5 mg/kg, route oral; conditions: in vivo
[10] = AUC in Sprague-Dawley rat at 5 mg/kg, po; assay type: ADME, organism-based; design: dose 5 mg/kg, route oral; conditions: plasma
[11] = Oral bioavailability in Sprague-Dawley rat at 5 mg/kg; assay type: ADME, organism-based; conditions: in vivo
How it was run: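 An iv reference arm received 2.5 mg/kg (four animals) in DMSO. Plasma was analysed by HPLC-triple-quadrupole MS, and %F was derived from po versus iv exposure.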

[12] = Half life in Beagle dog at 0.8 mg/kg, iv; assay type: ADME, organism-based, Canis lupus familiaris; design: dose 0.8 mg/kg, route intravenous; conditions: in vivo
Canis familiaris [13] = assay: Clearance in Beagle dog at 0.8 mg/kg, iv or 5 mg/kg, po; assay type: ADME, organism-based, Canis lupus familiaris; conditions: in vivo
[14] = Volume of distribution at steady state in Beagle dog at 0.8 mg/kg, iv or 5 mg/kg, po; assay type: ADME, organism-based, Canis lupus familiaris; conditions: in vivo, read-out: Vdss
[15] = Tmax in Beagle dog at 5 mg/kg, po; assay type: ADME, organism-based, Canis lupus familiaris; design: dose 5 mg/kg, route oral; conditions: in vivo
[16] = Cmax in Beagle dog at 5 mg/kg, po; assay type: ADME, organism-based, Canis lupus familiaris; design: dose 5 mg/kg, route oral; conditions: in vivo
Canis familiaris [17] = assay: AUC in Beagle dog at 5 mg/kg, po; assay type: ADME, organism-based, Canis lupus familiaris, Plasma; design: dose 5 mg/kg, route oral; conditions: in vivo
Canis familiaris [18] = assay: Oral bioavailability in Beagle dog at 5 mg/kg; assay type: ADME, organism-based, Canis lupus familiaris; conditions: in vivo
[19] = target: T1, Vascular endothelial growth factor receptor 2; assay: Inhibition of human VEGFR2-dependent ERK phosphorylation in HUVEC; assay type: cell-based
COLO 205 = assay: Antitumor activity in human Colo205 cells xenografted mouse assessed as tumor growth inhibition at 20 mg/kg, po once daily after 16 days; assay type: functional; conditions: COLO 205, 384 h, read-out: TGI
How it was run: (§1)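 Human tumor xenografts in mice; test agent given orally at 20 mg/kg once daily; efficacy expressed as percent tumor growth inhibition.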

DU-145 = assay: Antitumor activity in human DU145 cells xenografted mouse assessed as tumor growth inhibition at 20 mg/kg, po once daily after 11 days; assay type: functional; conditions: DU-145, 264 h, read-out: TGI; how it was run: as §1
HCT-116 = assay: Antitumor activity in human HCT116 cells xenografted mouse assessed as tumor growth inhibition at 20 mg/kg, po once daily after 14 days; assay type: functional; conditions: HCT-116, 336 h, read-out: TGI; how it was run: as §1
HOS-TE85 = assay: Antitumor activity in human MNNGHOS cells xenografted mouse assessed as tumor growth inhibition at 20 mg/kg, po once daily after 26 days; assay type: functional; conditions: HOS-TE85, 624 h, read-out: TGI; how it was run: as §1
MKN-45 = assay: Antitumor activity in human MKN45 cells xenografted mouse assessed as tumor growth inhibition at 20 mg/kg, po once daily after 13 days; assay type: functional; conditions: MKN-45, 312 h, read-out: TGI; how it was run: as §1
Cytochrome P450 3A4 = Cytochrome P450 3A4 (Homo sapiens, UniProt P08684); assay: Inhibition of CYP3A4 at 10 uM; assay type: ADME
Sequence of Cytochrome P450 3A4 (P08684 whole entry): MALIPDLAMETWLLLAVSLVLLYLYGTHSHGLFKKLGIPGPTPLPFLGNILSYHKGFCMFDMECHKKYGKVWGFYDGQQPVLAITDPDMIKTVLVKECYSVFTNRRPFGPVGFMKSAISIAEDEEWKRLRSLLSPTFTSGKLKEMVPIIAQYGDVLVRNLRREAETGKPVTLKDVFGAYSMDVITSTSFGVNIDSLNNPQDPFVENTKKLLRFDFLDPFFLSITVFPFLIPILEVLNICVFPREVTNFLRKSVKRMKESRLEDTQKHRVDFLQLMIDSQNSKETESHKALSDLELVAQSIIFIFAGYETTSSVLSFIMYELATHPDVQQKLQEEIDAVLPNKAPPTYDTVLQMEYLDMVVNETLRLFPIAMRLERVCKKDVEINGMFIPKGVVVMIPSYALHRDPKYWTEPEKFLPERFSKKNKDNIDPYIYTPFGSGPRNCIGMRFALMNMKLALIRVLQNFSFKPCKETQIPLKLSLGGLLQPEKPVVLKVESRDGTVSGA

[20] = target: Vascular endothelial growth factor receptor 1 (Homo sapiens) (UniProt P17948); assay: Inhibition of VEGFR1 at 100 nM
How it was run: (§2)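 Radiometric protein kinase assays run through an outsourced kinase selectivity screening service; test agent at 100 nM, percent inhibition of each enzyme reported.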

[21] = target: Vascular endothelial growth factor receptor 3 (Homo sapiens) (UniProt P35916); assay: Inhibition of VEGFR3 at 100 nM; how it was run: as §2
[22] = target: Glycogen synthase kinase-3 beta (Homo sapiens) (UniProt P49841); assay: Inhibition of GSK3-beta at 100 nM; how it was run: as §2
[23] = target: Macrophage-stimulating protein receptor (Homo sapiens) (UniProt Q04912); assay: Inhibition of Ron at 100 nM; how it was run: as §2
[24] = target: Angiopoietin-1 receptor (Homo sapiens) (UniProt Q02763); assay: Inhibition of Tie2 at 100 nM; how it was run: as §2
[25] = target: Receptor-type tyrosine-protein kinase FLT3 (Homo sapiens) (UniProt P36888); assay: Inhibition of Flt3 at 100 nM; how it was run: as §2
[26] = target: Mast/stem cell growth factor receptor Kit (Homo sapiens) (UniProt P10721); assay: Inhibition of c-Kit at 100 nM; how it was run: as §2
[27] = target: Tyrosine-protein kinase ABL1 (Homo sapiens) (UniProt P00519); assay: Inhibition of Abl at 100 nM; how it was run: as §2
[28] = target: High affinity nerve growth factor receptor (Homo sapiens) (UniProt P04629); assay: Inhibition of TrkA at 100 nM; how it was run: as §2
[29] = target: Serine/threonine-protein kinase Chk1 (Homo sapiens) (UniProt O14757); assay: Inhibition of CHK1 at 100 nM; how it was run: as §2
Sequence of Serine/threonine-protein kinase Chk1 (Homo sapiens) (O14757 whole entry): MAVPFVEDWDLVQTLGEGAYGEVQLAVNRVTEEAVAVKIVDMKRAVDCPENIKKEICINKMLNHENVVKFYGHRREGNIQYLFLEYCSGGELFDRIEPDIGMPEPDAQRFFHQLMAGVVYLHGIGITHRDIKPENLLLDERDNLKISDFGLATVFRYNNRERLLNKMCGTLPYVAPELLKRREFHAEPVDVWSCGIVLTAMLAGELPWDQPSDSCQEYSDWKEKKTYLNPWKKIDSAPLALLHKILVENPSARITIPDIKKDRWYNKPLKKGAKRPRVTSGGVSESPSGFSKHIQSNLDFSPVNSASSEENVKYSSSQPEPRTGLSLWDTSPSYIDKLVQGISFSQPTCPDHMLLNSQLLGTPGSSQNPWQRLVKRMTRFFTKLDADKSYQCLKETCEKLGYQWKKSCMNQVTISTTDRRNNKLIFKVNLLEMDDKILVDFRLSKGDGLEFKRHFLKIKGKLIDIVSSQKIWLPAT

[30] = target: Epidermal growth factor receptor (Homo sapiens) (UniProt P00533); assay: Inhibition of EGFR at 100 nM; how it was run: as §2
[31] = target: Insulin-like growth factor 1 receptor (Homo sapiens) (UniProt P08069); assay: Inhibition of IGF1R at 100 nM; how it was run: as §2
[32] = target: Inhibitor of nuclear factor kappa-B kinase subunit beta (Homo sapiens) (UniProt O14920); assay: Inhibition of IKK-beta at 100 nM; how it was run: as §2
[33] = target: Tyrosine-protein kinase JAK2 (Homo sapiens) (UniProt O60674); assay: Inhibition of JAK2 at 100 nM; how it was run: as §2
[34] = Inhibition of JNK1-alpha-1 at 100 nM; how it was run: as §2

T1 sequence (P35968 whole entry, the tested form may be a part): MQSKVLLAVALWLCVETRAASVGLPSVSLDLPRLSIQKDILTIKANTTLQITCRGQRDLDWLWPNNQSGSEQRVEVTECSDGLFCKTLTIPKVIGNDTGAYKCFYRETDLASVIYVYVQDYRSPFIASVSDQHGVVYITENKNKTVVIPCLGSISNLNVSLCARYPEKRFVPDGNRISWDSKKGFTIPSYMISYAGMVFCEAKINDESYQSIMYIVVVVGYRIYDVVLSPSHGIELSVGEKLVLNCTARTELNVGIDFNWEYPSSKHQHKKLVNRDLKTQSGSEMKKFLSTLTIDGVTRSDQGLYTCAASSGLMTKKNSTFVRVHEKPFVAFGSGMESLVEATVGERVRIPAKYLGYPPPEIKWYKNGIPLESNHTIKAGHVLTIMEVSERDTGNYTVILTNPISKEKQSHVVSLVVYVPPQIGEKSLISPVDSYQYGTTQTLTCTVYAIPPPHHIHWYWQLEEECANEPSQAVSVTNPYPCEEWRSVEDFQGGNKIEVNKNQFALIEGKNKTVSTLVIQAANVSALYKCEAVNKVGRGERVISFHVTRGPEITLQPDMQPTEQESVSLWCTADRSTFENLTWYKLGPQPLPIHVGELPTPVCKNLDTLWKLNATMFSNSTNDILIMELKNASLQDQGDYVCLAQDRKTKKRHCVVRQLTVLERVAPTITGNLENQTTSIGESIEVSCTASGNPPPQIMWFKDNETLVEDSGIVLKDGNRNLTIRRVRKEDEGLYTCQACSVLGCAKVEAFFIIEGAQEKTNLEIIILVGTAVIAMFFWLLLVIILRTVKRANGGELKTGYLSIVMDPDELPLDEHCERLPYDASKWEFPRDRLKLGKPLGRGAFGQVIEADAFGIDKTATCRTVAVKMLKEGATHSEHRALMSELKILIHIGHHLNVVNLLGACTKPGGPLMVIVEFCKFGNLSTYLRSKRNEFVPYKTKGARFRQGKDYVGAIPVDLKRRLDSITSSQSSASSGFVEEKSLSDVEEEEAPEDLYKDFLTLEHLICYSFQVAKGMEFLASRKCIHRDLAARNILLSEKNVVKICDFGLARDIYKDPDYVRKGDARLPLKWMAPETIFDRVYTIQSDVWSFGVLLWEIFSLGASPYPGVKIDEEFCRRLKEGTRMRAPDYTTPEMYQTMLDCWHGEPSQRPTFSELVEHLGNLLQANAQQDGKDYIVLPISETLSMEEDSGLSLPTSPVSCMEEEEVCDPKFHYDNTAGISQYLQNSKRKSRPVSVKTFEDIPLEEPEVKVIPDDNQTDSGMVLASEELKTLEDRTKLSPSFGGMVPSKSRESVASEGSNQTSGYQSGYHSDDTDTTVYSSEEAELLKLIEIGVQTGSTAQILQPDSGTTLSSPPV

O=C(Cc1ccccc1)NC(=S)Nc1ccc(Oc2ccnc3cc(-c4ccoc4)sc23)c(F)c1
IC50 [1]: 593 nM | IC50 [2]: 74 nM

O=C(Cc1ccccc1)NC(=S)Nc1ccc(Oc2ccnc3cc(-c4cncnc4)sc23)c(F)c1
IC50 [1]: 175 nM | IC50 [3]: 5000 nM | IC50 [2]: 63 nM

O=C(Cc1ccccc1)NC(=S)Nc1ccc(Oc2ccnc3cc(-c4nccs4)sc23)c(F)c1
IC50 [1]: 17 nM | IC50 [3]: 28 nM | IC50 [2]: 65 nM

O=C(Cc1ccccc1)NC(=S)Nc1ccc(Oc2ccnc3ccsc23)c(F)c1
IC50 [1]: 1130 nM

O=C(Cc1ccccc1)NC(=S)Nc1ccc(Oc2ccnc3cc(C(=O)N4CCOCC4)sc23)c(F)c1
IC50 [1]: 289 nM | IC50 [2]: 125 nM

Cn1cc(-c2cc3nccc(Oc4ccc(NC(=S)NC(=O)Cc5ccccc5)cc4F)c3s2)cn1
IC50 [1]: 25 nM | IC50 [2]: 24 nM

CC(O)c1cc2nccc(Oc3ccc(NC(=S)NC(=O)Cc4ccccc4)cc3F)c2s1 (configuration not stated)
IC50 [1]: 561 nM

O=C(Cc1ccccc1)NC(=S)Nc1ccc(Oc2ccnc3cc(-c4ncccn4)sc23)c(F)c1
IC50 [1]: 94 nM

O=C(Cc1ccccc1)NC(=S)Nc1ccc(Oc2ccnc3cc(-c4cccnc4)sc23)c(F)c1
IC50 [1]: 113 nM

CNC(=O)c1cc2nccc(Oc3ccc(NC(=S)NC(=O)Cc4ccccc4)cc3F)c2s1
IC50 [1]: 133 nM

CN1CCN(C(=O)c2cc3nccc(Oc4ccc(NC(=S)NC(=O)Cc5ccccc5)cc4F)c3s2)CC1
IC50 [1]: 344 nM | IC50 [2]: 193 nM

Cn1cccc1-c1cc2nccc(Oc3ccc(NC(=S)NC(=O)Cc4ccccc4)cc3F)c2s1
IC50 [1]: 31 nM | IC50 [3]: 108 nM | IC50 [2]: 49 nM

O=C(Cc1ccccc1)NC(=S)Nc1ccc(Oc2ccnc3cc(C(=O)N4CCCC4)sc23)c(F)c1
IC50 [1]: 9 nM | IC50 [2]: 54 nM

O=C(Cc1ccccc1)NC(=S)Nc1ccc(Oc2ccnc3cc(C(=O)c4ccco4)sc23)c(F)c1
IC50 [1]: 127 nM | IC50 [2]: 130 nM

CCN(CC)C(=O)c1cc2nccc(Oc3ccc(NC(=S)NC(=O)Cc4ccccc4)cc3F)c2s1
IC50 [1]: 386 nM | IC50 [2]: 114 nM

CCn1cnc(-c2cc3nccc(Oc4ccc(NC(=S)NC(=O)Cc5ccccc5)cc4F)c3s2)c1
IC50 [1]: 11 nM | IC50 [3]: 22 nM | IC50 [2]: 52 nM

Cn1ncnc1-c1cc2nccc(Oc3ccc(NC(=S)NC(=O)Cc4ccccc4)cc3F)c2s1
IC50 [1]: 28 nM | IC50 [3]: 20 nM | IC50 [2]: 69 nM

O=C(Cc1ccccc1)NC(=S)Nc1ccc(Oc2ccnc3cc(-c4ccccn4)sc23)c(F)c1
IC50 [1]: 17 nM

CN(C)C(=O)c1cc2nccc(Oc3ccc(NC(=S)NC(=O)Cc4ccccc4)cc3F)c2s1
IC50 [1]: 19 nM

COc1cc2nccc(Oc3ccc(NC(=S)NC(=O)Cc4ccccc4)cc3F)c2cc1OC
IC50 [1]: 32 nM

COC(=O)c1cc2nccc(Oc3ccc(NC(=S)NC(=O)Cc4ccccc4)cc3F)c2s1
IC50 [1]: 90 nM

Cn1ccnc1-c1cc2nccc(Oc3ccc(NC(=S)NC(=O)Cc4ccccc4)cc3F)c2s1
IC50 [1]: 10 nM | solubility [4]: 1.7 µg/mL (≈ 3.28 µM)

CCn1ccnc1-c1cc2nccc(Oc3ccc(NC(=S)NC(=O)Cc4ccccc4)cc3F)c2s1
IC50 [1]: 25 nM | IC50 [3]: 35 nM | IC50 [2]: 108 nM

O=C(Cc1ccccc1)NC(=S)Nc1ccc(Oc2ccnc3cc(-c4cccs4)sc23)c(F)c1
IC50 [1]: 32 nM

NC(=O)c1cc2nccc(Oc3ccc(NC(=S)NC(=O)Cc4ccccc4)cc3F)c2s1
IC50 [1]: 129 nM

CSc1cc2nccc(Oc3ccc(NC(=S)NC(=O)Cc4ccccc4)cc3F)c2s1
IC50 [1]: 346 nM

Cn1cnc(-c2cc3nccc(Oc4ccc(NC(=S)NC(=O)Cc5ccccc5)cc4F)c3s2)c1
IC50 [1]: 10 nM | IC50 [3]: 12 nM | solubility [4]: 30 µg/mL (≈ 58 µM) | half-life [5]: 1.2 h | clearance [6]: 5.5 mL/min/kg | Vd [7]: 0.25 L/kg | Tmax [8]: 3.5 h | Cmax [9]: 140 nM | AUC [10]: 0.74 µM·h | bioavailability [11]: 12% | half-life [12]: 5.8 h | CL (Canis familiaris [13]): 18.3 mL/min/kg | Vd [14]: 1.5 L/kg | Tmax [15]: 1.1 h | Cmax [16]: 210 nM | AUC (Canis familiaris [17]): 0.74 µM·h | F (Canis familiaris [18]): 42% | IC50 [19]: 30 nM | inhibition in vivo at 20 mg/kg (COLO 205): 41% | inhibition in vivo at 20 mg/kg (DU-145): 57% | inhibition in vivo at 20 mg/kg (HCT-116): 41% | inhibition in vivo at 20 mg/kg (HOS-TE85): 61% | inhibition in vivo at 20 mg/kg (MKN-45): 94% | Inhibition (Cytochrome P450 3A4): Not Active | inhibition [20]: 91% | inhibition [21]: 100% | inhibition [22]: < 5% | inhibition [23]: 80% | inhibition [24]: 81% | inhibition [25]: 96% | inhibition [26]: 92% | inhibition [27]: 91% | inhibition [28]: 99% | inhibition [29]: < 5% | inhibition [30]: < 5% | inhibition [31]: < 5% | inhibition [32]: < 5% | inhibition [33]: < 5% | inhibition [34]: < 5%

O=C(Cc1ccccc1)NC(=S)Nc1ccc(Oc2ccnc3cc(-c4nncs4)sc23)c(F)c1
IC50 [1]: 145 nM | IC50 [2]: 60 nM
